Drawing on ChEMBL document CHEMBL4130534, “Genomics-Driven Discovery of Chlorinated Cyclic Hexapeptides Ulleungmycins A and B from a Streptomyces Species” (2017), this text covers MIC for three compounds.

What is called MIC is the lowest concentration found to suppress growth. Higher therefore signals weaker potency.

Common to all, as to format: functional
Assay [1] concerns Staphylococcus aureus. Kind of assay: Antibacterial activity against quinolone-resistant Staphylococcus aureus CCARM 3505 after 24 hrs by broth microdilution method. Conditions: CCARM 3505, 24 h. The method in brief: (§1)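 Broth microdilution in Mueller−Hinton broth. Strains grown to mid-log phase in the same medium and diluted 1000-fold, then inoculated at 10^5 cells/mL. Compounds dissolved in DMSO (final ≤0.05%) and tested as serial 2-fold dilutions; 0.05% DMSO as vehicle control. Incubated 24 h at 37 °C with growth read as absorbance at 650 nm. MIC taken as the lowest concentration completely inhibiting growth, in triplicate.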
Background: Broth dilution looks for growth in wells or tubes with falling amounts of substance.

In assay [2] the test system is Pseudomonas aeruginosa. As to the kind of experiment: Antibacterial activity against Pseudomonas aeruginosa KCTC 2004 after 24 hrs by broth microdilution method. Conditions: KCTC 2004, 24 h. A digest of the protocol: (§2)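 Broth microdilution in Mueller–Hinton broth. Strains grown to mid-log phase and diluted 1000-fold in the same medium. Cells at 10^5/mL, 0.2 mL/well. Test samples prepared in DMSO (final ≤0.05%), with 0.05% DMSO as vehicle control. Serial 2-fold dilutions, 24 h at 37 °C. Growth read as absorbance at 650 nm. MIC is the lowest concentration giving complete growth inhibition, done in triplicate.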

Assay [3] has as its system Bacillus subtilis. Kind of assay: Antibacterial activity against Bacillus subtilis KCTC 1021 after 24 hrs by broth microdilution method. Conditions: KCTC 1021, 24 h. A digest of the protocol: as §2
The test system of assay [4] is Enterococcus faecalis. Kind of assay: Antibacterial activity against Enterococcus faecalis KCTC 5191 after 24 hrs by broth microdilution method. Conditions: KCTC 5191, 24 h. A digest of the protocol: as §2
The test system of assay [5] is Staphylococcus aureus. As to the kind of experiment: Antibacterial activity against Staphylococcus aureus RN4220 after 24 hrs by broth microdilution method. Conditions: RN4220, 24 h. A digest of the protocol:
as §1

In assay [6] the test system is Escherichia coli. Kind of assay: Antibacterial activity against Escherichia coli CCARM 1356 after 24 hrs by broth microdilution method. Conditions: CCARM 1356, 24 h. A digest of the protocol: as §2
Assay [7] relates to Streptococcus pneumoniae. Kind of assay: Antibacterial activity against Streptococcus pneumoniae KCTC 5412 after 24 hrs by broth microdilution method. Conditions: KCTC 5412, 24 h. The method in brief:
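Broth microdilution with cells grown in Todd–Hewitt medium instead of Mueller–Hinton broth. Cells at 10^5/mL, 0.2 mL/well. Test samples prepared in DMSO (final ≤0.05%), with 0.05% DMSO as vehicle control. Serial 2-fold dilutions, 24 h at 37 °C. Growth read as absorbance at 650 nm. MIC is the lowest concentration giving complete growth inhibition, done in triplicate.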

The test system of assay [8] is Staphylococcus aureus. As to the kind of experiment: Antibacterial activity against methicillin-resistant Staphylococcus aureus CCARM 3167 after 24 hrs by broth microdilution method. Conditions: CCARM 3167, 24 h. The method in brief:
as §1

Converted amounts (≈) assume the structure as drawn. Square brackets hold non-standard residues; d marks the D form. Peptide text beside a SMILES is read from it. Trp(5-Cl) = N[C@@H](Cc1c[nH]c2ccc(Cl)cc12)C(=O)O; dAsn(3R-OH) = NC(=O)[C@H](O)[C@@H](N)C(=O)O; aIle = CC[C@@H](C)[C@H](N)C(=O)O; Orn = NCCC[C@H](N)C(=O)O

In the case of `CC[C@@H](C)[C@@H]1NC(=O)[C@@H](CCC(C)C)NC(=O)[C@@H](C(C)C)NC(=O)[C@H](Cc2c[nH]c3ccc(Cl)cc23)NC(=O)[C@@H]([C@@H](O)C(N)=O)NC(=O)[C@H](CCCN)NC1=O`, the MIC in assay [1] stood at 8 µg/mL (≈ 9.95 µM); in assay [2] it was 128 µg/mL (≈ 159 µM); in assay [3], 8 µg/mL (≈ 9.95 µM); in assay [4], 8 µg/mL (≈ 9.95 µM); in assay [5] it was 16 µg/mL (≈ 19.9 µM); in assay [6], 128 µg/mL (≈ 159 µM). The MIC in assay [7] and in assay [8] was 16 µg/mL (≈ 19.9 µM) in each case.
On to `CC[C@@H](C)[C@@H]1NC(=O)[C@@H](CC(C)C)NC(=O)[C@@H](C(C)C)NC(=O)[C@H](Cc2c[nH]c3ccc(Cl)cc23)NC(=O)[C@@H]([C@@H](O)C(N)=O)NC(=O)[C@H](CCCN)NC1=O` (cyclo([Orn][dAsn(3R-OH)][Trp(5-Cl)][dV][dL][aIle])), for which the MIC in assay [1] is 16 µg/mL (≈ 20.2 µM); in assay [2] it was 128 µg/mL (≈ 162 µM); in assay [3] it was 8 µg/mL (≈ 10.1 µM); in assay [4], 8 µg/mL (≈ 10.1 µM); in assay [5], 16 µg/mL (≈ 20.2 µM); in assay [6] it was 64 µg/mL (≈ 81 µM). Also, the results for the MIC in assay [7] and in assay [8] were 8 µg/mL (≈ 10.1 µM) and 32 µg/mL (≈ 40.5 µM), respectively.
With `O=C(O)c1cn(C2CC2)c2cc(N3CCNCC3)c(F)cc2c1=O` [CIPROFLOXACIN], the minimal inhibitory concentration (MIC) came to 32 µg/mL (≈ 96.6 µM) in assay [1]; 0.015 µg/mL (≈ 0.0453 µM) in assay [3]; 1 µg/mL (≈ 3.02 µM) in assay [4]; 64 µg/mL (≈ 193 µM) in assay [6]; 4 µg/mL (≈ 12.1 µM) in assay [8].
